ChEMBL document CHEMBL3808334, “Synthesis and in vitro evaluation of novel triazine analogues as anticancer agents and their interaction studies with bovine serum albumin” (Eur J Med Chem, 2016)

Legend:
MDA-MB-231 = experiment: Growth inhibition of human MDA-MB-231 cells incubated for 48 hrs by sulforhodamine B assay; format: functional; settings: MDA-MB-231, 48 h
Outline: (§1)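 Cells were plated at 5,000–40,000 per well according to doubling time and preincubated 24 h at 37 °C in 5% CO2; time-zero plates were then TCA-fixed. Five concentrations (10-fold or ½-log dilutions, DMSO stock) were incubated 48 h. Cells were TCA-fixed, stained with 0.4% SRB and read at 515 nm. GI50 was taken where [(Ti−Tz)/(C−Tz)]×100 = 50.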

NCI-H460 = experiment: Growth inhibition of human NCI-H460 cells incubated for 48 hrs by sulforhodamine B assay; format: functional; settings: NCI-H460, 48 h; outline: as §1
[1] = Growth inhibition of human OVCAR8 cells assessed as cell growth at 10^-4 M incubated for 48 hrs by sulforhodamine B assay; format: functional; settings: OVCAR-8, 48 h, read-out: Activity
SK-MEL-5 = experiment: Growth inhibition of human SK-MEL-5 cells assessed as cell growth at 10^-4 M incubated for 48 hrs by sulforhodamine B assay; format: functional; settings: SK-MEL-5, 48 h, read-out: Activity
T47D = experiment: Growth inhibition of human T47D cells assessed as cell growth at 10^-6 M incubated for 48 hrs by sulforhodamine B assay; format: functional; settings: read-out: Activity
NCI-H226 = experiment: Growth inhibition of human NCI-H226 cells incubated for 48 hrs by sulforhodamine B assay; format: functional; settings: NCI-H226, 48 h; outline: as §1
[2] = Growth inhibition of human RPMI8226 cells incubated for 48 hrs by sulforhodamine B assay; format: functional; settings: RPMI-8226, 48 h; outline: as §1
Albumin = Albumin (Bos taurus, UniProt P02769); experiment: Binding affinity to bovine serum albumin assessed as hyperchromicity in absorption spectra up to 20 uM after 5 mins by UV-visible spectroscopic analysis relative to control; format: ADME; settings: cattle, isolated protein
Outline: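 UV-visible absorption titration of 10 µM BSA in 0.1 M phosphate buffer pH 7.4 with increasing compound, 0–20 µM. Compounds diluted from DMSO stocks into buffer. Spectra recorded 200–800 nm in a 1 cm quartz cell at 300 K after 5 min equilibration. The BSA band is at 279 nm; changes are compared with BSA alone.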

[3] = Growth inhibition of human HCT116 cells assessed as cell growth at 10^-7 M incubated for 48 hrs by sulforhodamine B assay; format: functional; settings: HCT-116, 48 h, read-out: Activity
Outline: (§2)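 Cells seeded at 5,000–40,000/well according to doubling time and preincubated 24 h at 37 °C, 5% CO2. Time-zero plates were TCA-fixed. DMSO concentrate was diluted in medium with 50 µg/ml gentamicin to give five concentrations (10-fold or ½ log steps), then exposed 48 h. Cells were TCA-fixed, stained with 0.4% SRB and read at 515 nm. Percent growth was taken against time-zero and control; GI50, TGI and LC50 derived.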

MCF7 = experiment: Growth inhibition of human MCF7 cells incubated for 48 hrs by sulforhodamine B assay; format: functional; settings: MCF7, 48 h; outline: as §1
[4] = Growth inhibition of human OVCAR4 cells incubated for 48 hrs by sulforhodamine B assay; format: functional; settings: OVCAR-4, 48 h; outline: as §1
[5] = Growth inhibition of human SF268 cells assessed as cell growth at 10^-4 M incubated for 48 hrs by sulforhodamine B assay; format: functional; settings: SF-268, 48 h, read-out: Activity
[6] = Growth inhibition of human PC3 cells assessed as cell growth at 10 uM incubated for 48 hrs by sulforhodamine B assay; format: functional; settings: PC-3, 48 h, read-out: Activity
[7] = Growth inhibition of human UO31 cells assessed as cell growth at 10^-6 M incubated for 48 hrs by sulforhodamine B assay; format: functional; settings: UO-31, 48 h, read-out: Activity
[8] = Growth inhibition of human PC3 cells assessed as cell growth at 10^-5 M incubated for 48 hrs by sulforhodamine B assay; format: functional; settings: PC-3, 48 h, read-out: Activity
[9] = Growth inhibition of human SNB19 cells assessed as cell growth at 10^-8 M incubated for 48 hrs by sulforhodamine B assay; format: functional; settings: SNB-19, 48 h, read-out: Activity
SK-MEL-2 [10] = experiment: Growth inhibition of human SK-MEL-2 cells assessed as cell growth at 10^-4 M incubated for 48 hrs by sulforhodamine B assay; format: functional; settings: SK-MEL-2, 48 h, read-out: Activity
SK-MEL-2 [11] = experiment: Growth inhibition of human SK-MEL-2 cells assessed as cell growth at 10^-6 M incubated for 48 hrs by sulforhodamine B assay; format: functional; settings: SK-MEL-2, 48 h, read-out: Activity
[12] = Growth inhibition of human HCC2998 cells assessed as cell growth at 10^-5 M incubated for 48 hrs by sulforhodamine B assay; format: functional; settings: HCC 2998, 48 h, read-out: Activity; outline: as §2
[13] = Growth inhibition of human TK10 cells assessed as cell growth at 10^-7 M incubated for 48 hrs by sulforhodamine B assay; format: functional; settings: TK-10, 48 h, read-out: Activity
[14] = Growth inhibition of human TK10 cells incubated for 48 hrs by sulforhodamine B assay; format: functional; settings: TK-10, 48 h; outline: as §1
[15] = Growth inhibition of human SKOV3 cells assessed as cell growth at 10^-4 M incubated for 48 hrs by sulforhodamine B assay; format: functional; settings: SK-OV-3, 48 h, read-out: Activity
MDA-MB-468 = experiment: Growth inhibition of human MDA-MB-468 cells assessed as cell growth at 10^-5 M incubated for 48 hrs by sulforhodamine B assay; format: functional; settings: MDA-MB-468, 48 h, read-out: Activity
U-251 = experiment: Growth inhibition of human U251 cells assessed as cell growth at 10^-7 M incubated for 48 hrs by sulforhodamine B assay; format: functional; settings: U-251, 48 h, read-out: Activity
[16] = read-out: LC50 (the source's name)
[17] = read-out: pLC50 (the source's name) (converted)

Chain of Albumin (P02769 whole entry): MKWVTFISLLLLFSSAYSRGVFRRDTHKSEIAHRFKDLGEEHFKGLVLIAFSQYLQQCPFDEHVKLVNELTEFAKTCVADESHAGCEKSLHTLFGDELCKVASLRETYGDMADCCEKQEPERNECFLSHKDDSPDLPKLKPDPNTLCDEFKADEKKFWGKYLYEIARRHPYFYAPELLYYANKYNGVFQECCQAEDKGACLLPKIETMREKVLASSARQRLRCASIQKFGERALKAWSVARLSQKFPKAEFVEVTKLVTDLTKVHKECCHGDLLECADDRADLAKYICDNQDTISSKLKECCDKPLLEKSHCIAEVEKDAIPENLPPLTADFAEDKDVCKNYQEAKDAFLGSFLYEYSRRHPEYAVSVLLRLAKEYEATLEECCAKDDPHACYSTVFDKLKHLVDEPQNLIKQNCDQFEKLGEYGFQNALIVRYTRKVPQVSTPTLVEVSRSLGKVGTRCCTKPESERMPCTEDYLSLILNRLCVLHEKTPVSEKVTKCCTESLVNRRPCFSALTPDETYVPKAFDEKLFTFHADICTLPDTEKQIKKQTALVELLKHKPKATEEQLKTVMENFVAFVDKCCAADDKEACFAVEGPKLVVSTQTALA

Molecule `c1ccc2[nH]c(-c3ccc(Nc4nc(N5CCCCC5)nc(N5CCOCC5)n4)cc3)nc2c1` has a GI50 (MDA-MB-231; read-out: GI50) of 2.5 µM, a CC50 (MDA-MB-231; [16]) greater than 100 µM and a TGI (MDA-MB-231; read-out: TGI) of 7.52 µM. The GI50 (MDA-MB-231; read-out: pGI50 (converted)) was 2.51 µM, the CC50 (MDA-MB-231; [17]) was greater than 100 µM and the TGI (MDA-MB-231; read-out: pTGI (converted)) was 7.59 µM. For the same molecule, the GI50 (NCI-H460; read-out: GI50) was 2.44 µM, the CC50 (NCI-H460; [16]) was greater than 100 µM and the TGI (NCI-H460; read-out: TGI) was 6.18 µM. For the same molecule, the GI50 (NCI-H460; read-out: pGI50 (converted)) was 2.45 µM, the CC50 (NCI-H460; [17]) was greater than 100 µM and the TGI (NCI-H460; read-out: pTGI (converted)) was 6.17 µM. For the same molecule, the growth at 100 µM [1] was -49%, the growth at 100 µM (SK-MEL-5) was -95% and the growth at 1 µM (T47D) was 90%. It also gave a GI50 (NCI-H226; read-out: GI50) of 3.2 µM, a CC50 (NCI-H226; [16]) greater than 100 µM and a TGI (NCI-H226; read-out: TGI) of 17.7 µM. For the same molecule, the GI50 (NCI-H226; read-out: pGI50 (converted)) was 3.16 µM, the CC50 (NCI-H226; [17]) was greater than 100 µM and the TGI (NCI-H226; read-out: pTGI (converted)) was 17.8 µM. For the same molecule, the GI50 ([2]; read-out: GI50) was 2.23 µM, the CC50 [2, 16] was greater than 100 µM and the TGI ([2]; read-out: TGI) was 6.58 µM. The GI50 ([2]; read-out: pGI50 (converted)) was 2.24 µM, the CC50 [2, 17] was greater than 100 µM and the TGI ([2]; read-out: pTGI (converted)) was 6.61 µM. The Activity (Albumin) was 72.31%, the growth at 0.1 µM [3] was 94% and the GI50 (MCF7; read-out: GI50) was 2.4 µM. For the same molecule, the CC50 (MCF7; [16]) was greater than 100 µM, the TGI (MCF7; read-out: TGI) was 7.9 µM and the GI50 (MCF7; read-out: pGI50 (converted)) was 2.4 µM. For the same molecule, the CC50 (MCF7; [17]) was greater than 100 µM, the TGI (MCF7; read-out: pTGI (converted)) was 7.94 µM and the GI50 ([4]; read-out: GI50) was 3.98 µM. It also gave a CC50 [4, 16] greater than 100 µM, a TGI ([4]; read-out: TGI) of 25.4 µM and a GI50 ([4]; read-out: pGI50 (converted)) of 3.98 µM. For the same molecule, the CC50 [4, 17] was greater than 100 µM, the TGI ([4]; read-out: pTGI (converted)) was 25.1 µM and the growth at 100 µM [5] was -11%. For the same molecule, the growth at 10 µM [6] was 12.4%, the growth at 1 µM [7] was 87% and the growth at 10 µM [8] was -4%. For the same molecule, the growth at 0.01 µM [9] was 101%, the growth at 100 µM (SK-MEL-2 [10]) was -68% and the growth at 1 µM (SK-MEL-2 [11]) was 101%. The growth at 10 µM [12] was 9%, the growth at 0.1 µM [13] was 93% and the GI50 ([14]; read-out: GI50) was 3.21 µM. It also gave a CC50 [14, 16] greater than 100 µM, a TGI ([14]; read-out: TGI) of 9.26 µM and a GI50 ([14]; read-out: pGI50 (converted)) of 3.24 µM. For the same molecule, the CC50 [14, 17] was greater than 100 µM, the TGI ([14]; read-out: pTGI (converted)) was 9.33 µM and the growth at 100 µM [15] was -67%. For the same molecule, the growth at 10 µM (MDA-MB-468) was -24% and the growth at 0.1 µM (U-251) was 97%.

Work on `c1ccc(-c2nc(Nc3ccc(-c4nc5ccccc5[nH]4)cc3)nc(N3CCOCC3)n2)cc1` yielded a GI50 (MDA-MB-231; read-out: GI50) of 1.29 µM, a CC50 (MDA-MB-231; [16]) of 9.4 µM and a TGI (MDA-MB-231; read-out: TGI) of 3.48 µM. It also gave a GI50 (MDA-MB-231; read-out: pGI50 (converted)) of 1.29 µM, a CC50 (MDA-MB-231; [17]) of 9.33 µM and a TGI (MDA-MB-231; read-out: pTGI (converted)) of 3.47 µM. For the same molecule, the GI50 (NCI-H460; read-out: GI50) was 0.822 µM, the CC50 (NCI-H460; [16]) was 6.67 µM and the TGI (NCI-H460; read-out: TGI) was 2.46 µM. For the same molecule, the GI50 (NCI-H460; read-out: pGI50 (converted)) was 0.813 µM, the CC50 (NCI-H460; [17]) was 6.61 µM and the TGI (NCI-H460; read-out: pTGI (converted)) was 2.45 µM. It also gave a growth at 100 µM [1] of -61%, a growth at 100 µM (SK-MEL-5) of -91% and a growth at 1 µM (T47D) of 78%. For the same molecule, the GI50 (NCI-H226; read-out: GI50) was 2.4 µM, the CC50 (NCI-H226; [16]) was 8.75 µM and the TGI (NCI-H226; read-out: TGI) was 4.58 µM. It also gave a GI50 (NCI-H226; read-out: pGI50 (converted)) of 2.4 µM, a CC50 (NCI-H226; [17]) of 8.71 µM and a TGI (NCI-H226; read-out: pTGI (converted)) of 4.57 µM. The GI50 ([2]; read-out: GI50) was 1.11 µM, the CC50 [2, 16] was greater than 100 µM and the TGI ([2]; read-out: TGI) was 4.23 µM. The GI50 ([2]; read-out: pGI50 (converted)) was 1.12 µM, the CC50 [2, 17] was greater than 100 µM and the TGI ([2]; read-out: pTGI (converted)) was 4.27 µM. The Activity (Albumin) was 72.27%, the growth at 0.1 µM [3] was 100% and the GI50 (MCF7; read-out: GI50) was 0.877 µM. The CC50 (MCF7; [16]) was 8.56 µM, the TGI (MCF7; read-out: TGI) was 2.85 µM and the GI50 (MCF7; read-out: pGI50 (converted)) was 0.871 µM. It also gave a CC50 (MCF7; [17]) of 8.51 µM, a TGI (MCF7; read-out: pTGI (converted)) of 2.82 µM and a GI50 ([4]; read-out: GI50) of 1.68 µM. It also gave a CC50 [4, 16] of 5.63 µM, a TGI ([4]; read-out: TGI) of 3.08 µM and a GI50 ([4]; read-out: pGI50 (converted)) of 1.7 µM. For the same molecule, the CC50 [4, 17] was 5.62 µM, the TGI ([4]; read-out: pTGI (converted)) was 3.09 µM and the growth at 100 µM [5] was -78%. It also gave a growth at 10 µM [6] of -35.5%, a growth at 1 µM [7] of 68% and a growth at 10 µM [8] of -72%. It also gave a growth at 0.01 µM [9] of 98%, a growth at 100 µM (SK-MEL-2 [10]) of -83% and a growth at 1 µM (SK-MEL-2 [11]) of 106%. It also gave a growth at 10 µM [12] of -62%, a growth at 0.1 µM [13] of 106% and a GI50 ([14]; read-out: GI50) of 2.15 µM. The CC50 [14, 16] was 6.58 µM, the TGI ([14]; read-out: TGI) was 3.76 µM and the GI50 ([14]; read-out: pGI50 (converted)) was 2.14 µM. The CC50 [14, 17] was 6.61 µM, the TGI ([14]; read-out: pTGI (converted)) was 3.8 µM and the growth at 100 µM [15] was -100%. It also gave a growth at 10 µM (MDA-MB-468) of -57% and a growth at 0.1 µM (U-251) of 110%.
